pKi: −log10 of the molar value.
Each compound was assayed against Carbonic anhydrase 12 (Homo sapiens, UniProt O43570) (assay: Inhibition of human carbonic anhydrase 12 incubated for 15 mins prior to testing by stopped flow CO2 hydration assay).
Chain of Carbonic anhydrase 12 (O43570 whole entry): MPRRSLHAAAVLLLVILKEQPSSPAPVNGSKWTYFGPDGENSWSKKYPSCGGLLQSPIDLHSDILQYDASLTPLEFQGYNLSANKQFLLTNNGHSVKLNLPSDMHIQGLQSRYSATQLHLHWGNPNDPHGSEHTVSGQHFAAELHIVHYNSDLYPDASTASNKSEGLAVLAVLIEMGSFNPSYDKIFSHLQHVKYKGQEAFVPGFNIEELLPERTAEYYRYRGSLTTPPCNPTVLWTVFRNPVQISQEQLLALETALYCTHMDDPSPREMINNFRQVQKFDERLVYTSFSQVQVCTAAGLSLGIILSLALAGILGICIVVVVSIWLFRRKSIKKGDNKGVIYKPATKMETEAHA

pKi	Structure (SMILES)
8.12	NS(=O)(=O)c1ccc(C(=O)N2CCc3cc(O)c(O)cc3C2c2ccc(Cl)cc2)cc1 (racemic)

What follows are compounds tested against Carbonic anhydrase 9 (Homo sapiens, UniProt Q16790) (assay: Inhibition of human carbonic anhydrase 9 incubated for 15 mins prior to testing by stopped flow CO2 hydration assay).
Procedure, shortened: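 Recombinant hCA isoform; stopped-flow CO2 hydration monitored by phenol red (0.2 mM) absorbance at 557 nm, 10−20 mM Hepes pH 7.5 or Tris pH 8.3, 20 mM Na2SO4 or NaClO4 for ionic strength; initial rates over 10−100 s, CO2 1.7 to 17 mM; inhibitor dilutions in water down to 0.01 nM, preincubated with enzyme 15 min at room temperature; uncatalyzed rate subtracted; Ki by nonlinear least squares, mean of at least three determinations.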

pKi	Structure (SMILES)
7.49	NS(=O)(=O)c1ccc(C(=O)N2CCc3cc(O)c(O)cc3[C@H]2c2ccccc2)cc1
7.41	NS(=O)(=O)c1ccc(C(=O)N2CCc3cc(O)c(O)cc3[C@@H]2c2ccccc2)cc1
7.04	COc1cc2c(cc1OC)C(c1ccc(Br)cc1)N(C(=O)c1ccc(S(N)(=O)=O)cc1)CC2 (racemic)
8.31	COc1cc2c(cc1OC)C(c1ccccc1)N(C(=O)c1ccc(S(N)(=O)=O)cc1)CC2 (racemic)
7.41	COc1ccc2c(c1)CCN(C(=O)c1ccc(S(N)(=O)=O)cc1)C2c1ccccc1 (racemic)
8.04	COc1cc2c(cc1OC)C(c1ccc(F)cc1)N(C(=O)c1ccc(S(N)(=O)=O)cc1)CC2 (racemic)
8.09	NS(=O)(=O)c1ccc(C(=O)N2CCc3cc(O)c(O)cc3C2c2ccc(F)cc2)cc1 (racemic)
7.35	CCCOc1ccc2c(c1)CCN(C(=O)c1ccc(S(N)(=O)=O)cc1)C2c1ccccc1 (racemic)
7.30	NS(=O)(=O)c1ccc(C(=O)N2CCc3cc(O)ccc3C2c2ccccc2)cc1 (racemic)
8.05	NS(=O)(=O)c1ccc(C(=O)N2CCc3cc(O)c(O)cc3C2c2ccc(Cl)cc2)cc1 (racemic)
7.04	COc1cc2c(cc1OC)C(c1ccc(Cl)cc1)N(C(=O)c1ccc(S(N)(=O)=O)cc1)CC2 (racemic)
7.09	NS(=O)(=O)c1ccc(C(=O)N2CCc3cc(O)c(O)cc3C2c2ccc(Br)cc2)cc1 (racemic)
7.43	NS(=O)(=O)c1ccc(C(=O)N2CCc3cc(O)c(O)cc3C2c2ccccc2)cc1 (racemic)
7.14	NS(=O)(=O)c1ccc(C(=O)N2CCc3cc(O)ccc3C2c2ccccc2)cc1 (single isomer, unassigned; Enantiomer-1)
8.30	COc1cc2c(cc1OC)C(c1ccccc1)N(C(=O)c1ccc(S(N)(=O)=O)cc1)CC2 (single isomer, unassigned; enantiomer 1)
7.60	COc1ccc2c(c1)CCN(C(=O)c1ccc(S(N)(=O)=O)cc1)C2c1ccccc1 (single isomer, unassigned; enantiomer 1)
8.32	COc1cc2c(cc1OC)C(c1ccccc1)N(C(=O)c1ccc(S(N)(=O)=O)cc1)CC2 (single isomer, unassigned; enantiomer 2)
7.23	COc1ccc2c(c1)CCN(C(=O)c1ccc(S(N)(=O)=O)cc1)C2c1ccccc1 (single isomer, unassigned; enantiomer 2)
7.40	NS(=O)(=O)c1ccc(C(=O)N2CCc3cc(O)ccc3C2c2ccccc2)cc1 (single isomer, unassigned; enantiomer 2)
